Assay results taken from ChEMBL document CHEMBL1629431, “Synthesis and antitumor activity of some 2, 3-disubstituted quinazolin-4(3H)-ones and 4, 6- disubstituted- 1, 2, 3, 4-tetrahydroquinazolin-2H-ones” (2010).

Assays:
Assay type in all cases: functional
[1] = tested on: U-251; test: Growth inhibition of human U251 cells at 10 uM after 48 hrs by coulter counter method; conditions: U-251, 48 h, read-out: GI
In short: (§1)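 Single high-dose NCI 60-cell-line panel screen across nine tumor subpanels. Test solutions (0.2 mL) were added in duplicate to wells holding 1.8 mL of culture at 6 × 10⁴ cells/mL. Controls got PBS and DMSO at identical dilutions. Incubation was 48 h at 37 °C in humidified 5% CO₂. Cells were diluted 10-fold in saline, Coulter-counted and dilution-corrected. Results were expressed as percent growth inhibition versus control.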

[2] = tested on: MDA-MB-231; test: Growth inhibition of human MDA-MB-231 cells at 10 uM after 48 hrs by coulter counter method; conditions: MDA-MB-231, 48 h, read-out: GI; in short: as §1
[3] = tested on: NCI-H23; test: Growth inhibition of human NCI-H23 cells at 10 uM after 48 hrs by coulter counter method; conditions: NCI-H23, 48 h, read-out: GI; in short: as §1
[4] = tested on: MDA-MB-468; test: Growth inhibition of human MDA-MB-468 cells at 10 uM after 48 hrs by coulter counter method; conditions: MDA-MB-468, 48 h, read-out: GI; in short: as §1
[5] = tested on: OVCAR-4; test: Growth inhibition of human OVCAR4 cells at 10 uM after 48 hrs by coulter counter method; conditions: OVCAR-4, 48 h, read-out: GI; in short: as §1
[6] = Growth inhibition of human Hs 578T cells at 10 uM after 48 hrs by coulter counter method; conditions: read-out: GI; in short: as §1
[7] = tested on: A549; test: Growth inhibition of human A549 cells at 10 uM after 48 hrs by coulter counter method; conditions: A549, 48 h, read-out: GI; in short: as §1
[8] = tested on: UO-31; test: Growth inhibition of human UO31 cells at 10 uM after 48 hrs by coulter counter method; conditions: UO-31, 48 h, read-out: GI; in short: as §1
[9] = tested on: NCI-H522; test: Growth inhibition of human NCI-H522 cells at 10 uM after 48 hrs by coulter counter method; conditions: NCI-H522, 48 h, read-out: GI; in short: as §1
[10] = tested on: OVCAR-8; test: Growth inhibition of human OVCAR8 cells at 10 uM after 48 hrs by coulter counter method; conditions: OVCAR-8, 48 h, read-out: GI; in short: as §1
[11] = tested on: HL-60(TB); test: Growth inhibition of human HL-60(TB) cells at 10 uM after 48 hrs by coulter counter method; conditions: HL-60, 48 h, read-out: GI
In short: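 Part of the NCI 60-cell-line single-high-dose panel. Cells were seeded at 6 × 10⁴ cells/mL with test solution in duplicate wells, alongside PBS/DMSO controls at identical dilutions. Plates were held 48 h at 37 °C in a humidified 5% CO₂ incubator. Cells were then diluted 10-fold in saline and counted by Coulter counter, with counts corrected for dilution. Results are percent growth of treated cells, reported as GI %.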

[12] = tested on: SK-MEL-28; test: Growth inhibition of human SK-MEL-28 cells at 10 uM after 48 hrs by coulter counter method; conditions: SK-MEL-28, 48 h, read-out: GI; in short: as §1
[13] = tested on: SK-MEL-2; test: Growth inhibition of human SK-MEL-2 cells at 10 uM after 48 hrs by coulter counter method; conditions: SK-MEL-2, 48 h, read-out: GI; in short: as §1
[14] = tested on: T47D; test: Growth inhibition of human T47D cells at 10 uM after 48 hrs by coulter counter method; conditions: read-out: GI; in short: as §1
[15] = tested on: SNB-75; test: Growth inhibition of human SNB75 cells at 10 uM after 48 hrs by coulter counter method; conditions: SNB-75, 48 h, read-out: GI; in short: as §1
[16] = tested on: HOP-92; test: Growth inhibition of human HOP92 cells at 10 uM after 48 hrs by coulter counter method; conditions: HOP-92, 48 h, read-out: GI; in short: as §1
[17] = tested on: 786-0; test: Growth inhibition of human 786-0 cells at 10 uM after 48 hrs by coulter counter method; conditions: 786-0, 48 h, read-out: GI; in short: as §1
[18] = tested on: MCF7; test: Growth inhibition of human MCF7 cells at 10 uM after 48 hrs by coulter counter method; conditions: MCF7, 48 h, read-out: GI; in short: as §1
[19] = tested on: KM12; test: Growth inhibition of human KM12 cells at 10 uM after 48 hrs by coulter counter method; conditions: KM12, 48 h, read-out: GI; in short: as §1
[20] = tested on: PC-3; test: Growth inhibition of human PC3 cells at 10 uM after 48 hrs by coulter counter method; conditions: PC-3, 48 h, read-out: GI; in short: as §1
[21] = tested on: SK-OV-3; test: Growth inhibition of human SKOV3 cells at 10 uM after 48 hrs by coulter counter method; conditions: SK-OV-3, 48 h, read-out: GI; in short: as §1
[22] = tested on: HCT-116; test: Growth inhibition of human HCT116 cells at 10 uM after 48 hrs by coulter counter method; conditions: HCT-116, 48 h, read-out: GI; in short: as §1
[23] = tested on: CCRF-CEM; test: Growth inhibition of human CCRF-CEM cells at 10 uM after 48 hrs by coulter counter method; conditions: read-out: GI; in short: as §1
[24] = tested on: MOLT-4; test: Growth inhibition of human MOLT4 cells at 10 uM after 48 hrs by coulter counter method; conditions: MOLT-4, 48 h, read-out: GI; in short: as §1
[25] = tested on: SN12C; test: Growth inhibition of human SN12C cells at 10 uM after 48 hrs by coulter counter method; conditions: read-out: GI; in short: as §1
[26] = tested on: UACC-62; test: Growth inhibition of human UACC62 cells at 10 uM after 48 hrs by coulter counter method; conditions: UACC-62, 48 h, read-out: GI; in short: as §1
[27] = tested on: COLO 205; test: Growth inhibition of human COLO205 cells at 10 uM after 48 hrs by coulter counter method; conditions: COLO 205, 48 h, read-out: GI; in short: as §1
[28] = tested on: NCI-H226; test: Growth inhibition of human NCI-H226 cells at 10 uM after 48 hrs by coulter counter method; conditions: NCI-H226, 48 h, read-out: GI; in short: as §1
[29] = tested on: IGROV-1; test: Growth inhibition of human IGROV1 cells at 10 uM after 48 hrs by coulter counter method; conditions: IGROV-1, 48 h, read-out: GI; in short: as §1
[30] = tested on: SF-268; test: Growth inhibition of human SF268 cells at 10 uM after 48 hrs by coulter counter method; conditions: SF-268, 48 h, read-out: GI; in short: as §1
[31] = tested on: SF-539; test: Growth inhibition of human SF539 cells at 10 uM after 48 hrs by coulter counter method; conditions: SF-539, 48 h, read-out: GI; in short: as §1
[32] = tested on: SR; test: Growth inhibition of human SR cells at 10 uM after 48 hrs by coulter counter method; conditions: read-out: GI; in short: as §1
[33] = tested on: M14; test: Growth inhibition of human M14 cells at 10 uM after 48 hrs by coulter counter method; conditions: M14, 48 h, read-out: GI; in short: as §1
[34] = tested on: CAKI-1; test: Growth inhibition of human Caki1 cells at 10 uM after 48 hrs by coulter counter method; conditions: CAKI-1, 48 h, read-out: GI; in short: as §1
[35] = tested on: K562; test: Growth inhibition of human K562 cells at 10 uM after 48 hrs by coulter counter method; conditions: K562, 48 h, read-out: GI; in short: as §1

COc1ccc(C(=O)CSc2nc3ccccc3c(=O)n2-c2ccc(OC)cc2)cc1
inhibition of growth at 10 µM [1]: 30%
inhibition of growth at 10 µM [2]: 30%
inhibition of growth at 10 µM [3]: 30%
inhibition of growth at 10 µM [4]: 30.8%
inhibition of growth at 10 µM [5]: 30%
inhibition of growth at 10 µM [6]: 30%
inhibition of growth at 10 µM [7]: 30.8%
inhibition of growth at 10 µM [8]: 30.3%
inhibition of growth at 10 µM [9]: < 30%
inhibition of growth at 10 µM [10]: 30%
inhibition of growth at 10 µM [11]: 43%
inhibition of growth at 10 µM [12]: 30%
inhibition of growth at 10 µM [13]: 30%
inhibition of growth at 10 µM [14]: 30%
inhibition of growth at 10 µM [15]: 30%
inhibition of growth at 10 µM [16]: 30%
inhibition of growth at 10 µM [17]: 30%
inhibition of growth at 10 µM [18]: 30%
inhibition of growth at 10 µM [19]: 30%
inhibition of growth at 10 µM [20]: 30%
inhibition of growth at 10 µM [21]: 30%
inhibition of growth at 10 µM [22]: 30%
inhibition of growth at 10 µM [23]: 70.3%
inhibition of growth at 10 µM [24]: 49.4%
inhibition of growth at 10 µM [25]: 30%
inhibition of growth at 10 µM [26]: 30%
inhibition of growth at 10 µM [27]: 30%
inhibition of growth at 10 µM [28]: 30%
inhibition of growth at 10 µM [29]: 30%
inhibition of growth at 10 µM [30]: 30%
inhibition of growth at 10 µM [31]: 30%
inhibition of growth at 10 µM [32]: 34.9%
inhibition of growth at 10 µM [33]: 30%

CCn1c(SC)nc2ccccc2c1=O
inhibition of growth at 10 µM [1]: 30%
inhibition of growth at 10 µM [2]: 30%
inhibition of growth at 10 µM [3]: 30%
inhibition of growth at 10 µM [4]: 30%
inhibition of growth at 10 µM [5]: 30%
inhibition of growth at 10 µM [6]: 30%
inhibition of growth at 10 µM [7]: 30%
inhibition of growth at 10 µM [8]: 30%
inhibition of growth at 10 µM [9]: 30%
inhibition of growth at 10 µM [10]: 30%
inhibition of growth at 10 µM [11]: 34.8%
inhibition of growth at 10 µM [12]: 30%
inhibition of growth at 10 µM [13]: 30%
inhibition of growth at 10 µM [14]: 30%
inhibition of growth at 10 µM [15]: 30%
inhibition of growth at 10 µM [16]: 60.8%
inhibition of growth at 10 µM [17]: 30%
inhibition of growth at 10 µM [18]: 30%
inhibition of growth at 10 µM [19]: 30%
inhibition of growth at 10 µM [20]: 30%
inhibition of growth at 10 µM [21]: 30%
inhibition of growth at 10 µM [22]: 30%
inhibition of growth at 10 µM [23]: 49.5%
inhibition of growth at 10 µM [24]: 30%
inhibition of growth at 10 µM [25]: 30%
inhibition of growth at 10 µM [26]: 30%
inhibition of growth at 10 µM [27]: 30%
inhibition of growth at 10 µM [34]: 42.9%
inhibition of growth at 10 µM [28]: 30%
inhibition of growth at 10 µM [29]: 30%
inhibition of growth at 10 µM [30]: 30%
inhibition of growth at 10 µM [31]: 30%
inhibition of growth at 10 µM [32]: 30%
inhibition of growth at 10 µM [33]: 30%
inhibition of growth at 10 µM [35]: 30%

O=c1c2ccccc2nc(Nc2nnc(-c3ccc(Cl)cc3)s2)n1-c1ccccc1
inhibition of growth at 10 µM [1]: 30%
inhibition of growth at 10 µM [2]: 30%
inhibition of growth at 10 µM [3]: 30%
inhibition of growth at 10 µM [4]: 30%
inhibition of growth at 10 µM [5]: 30%
inhibition of growth at 10 µM [6]: 30%
inhibition of growth at 10 µM [7]: 30%
inhibition of growth at 10 µM [8]: 30%
inhibition of growth at 10 µM [9]: 31.9%
inhibition of growth at 10 µM [10]: 30%
inhibition of growth at 10 µM [11]: 30%
inhibition of growth at 10 µM [12]: 30%
inhibition of growth at 10 µM [13]: 30%
inhibition of growth at 10 µM [14]: 30%
inhibition of growth at 10 µM [15]: 30%
inhibition of growth at 10 µM [16]: 30%
inhibition of growth at 10 µM [17]: 30%
inhibition of growth at 10 µM [18]: 30%
inhibition of growth at 10 µM [19]: 30%
inhibition of growth at 10 µM [20]: 30%
inhibition of growth at 10 µM [21]: 30%
inhibition of growth at 10 µM [22]: 30%
inhibition of growth at 10 µM [23]: 30%
inhibition of growth at 10 µM [24]: 30%
inhibition of growth at 10 µM [25]: 30%
inhibition of growth at 10 µM [26]: 30%
inhibition of growth at 10 µM [27]: 30%
inhibition of growth at 10 µM [34]: 30%
inhibition of growth at 10 µM [28]: 30%
inhibition of growth at 10 µM [29]: 65.9%
inhibition of growth at 10 µM [30]: 30%
inhibition of growth at 10 µM [31]: 30%
inhibition of growth at 10 µM [32]: 30%
inhibition of growth at 10 µM [33]: 30%
inhibition of growth at 10 µM [35]: 30%
